Results as given in paper PMC2808126 (Molecular cancer therapeutics, 2009).
Where two headings read alike, the source gives them in different places. Values belong to the compound of their own block, whether it stands above or below them.

Experiments:
[1] = system: phosphorylated Bad^Ser112 in 22Rv1-T cells; assay: Western blot of phospho-Bad Ser112; type: cell-based, human; settings: 5 hours
Summary of the method: (§1)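 Cells (22Rv1, C4-2B or the paclitaxel-resistant 22Rv1 subline) treated with increasing doses of test compound for 5 h. Lysates immunoblotted for phospho-Bad Ser112 and total Bad, with β-actin as loading control.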

[2] = system: C4-2B cells; assay: Cell cycle analysis by flow cytometry; type: cell-based, human; settings: 24 hours, untreated 72%
[3] = system: 22Rv1-T cells; assay: ATP viability assay; type: cell-based, human; settings: for cell viability response: 22Rv1-T, time course to 72 hours; for IC50: Homo sapiens, 72 h
Summary of the method: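 Paclitaxel-resistant 22Rv1 subline made by serial passage over about 4 months in rising paclitaxel (0-400ng/ml), then maintained in 5ng/ml paclitaxel. About 1,000 cells/well plated in 1% serum in 384-well plates. Next day, taxanes or test compound added alone, or combined with paclitaxel, for up to 72 h. ATPlite luminescence read, replicate wells averaged.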

[4] = system: MDR1 activity in 22Rv1-T cells; assay: Multidrug resistance assay; type: cell-based, human; settings: 15 minutes; for fluorescent calcein retention (MDR1 efflux activity): single agent
[5] = system: p-p21^Thr145 in 22Rv1-Pim1 cells; assay: Western blot of phospho-p21 Thr145; type: cell-based, human; settings: 22Rv1-Pim1, 1μM, 2 hours
[6] = system: C4-2B cells; assay: ATP viability assay; type: cell-based; settings: Homo sapiens, 72 h, read-out: approximate IC50, cell viability
Summary of the method: (§2)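 Lines kept in RPMI 1640 with 10% FBS, except LAPC-4 in Iscove's medium with 5% FBS. About 1,000 cells/well plated in 384-well plates in 1% serum. Test compound added next day at increasing concentrations. For 22Rv1, agents given alone or combined for 48 h, or taxanes for 72 h. Other lines treated 72 h. ATPlite luminescence read, replicate wells averaged, approximate IC50 estimated.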

[7] = system: PC3 cells; assay: ATP viability assay; type: cell-based; settings: Homo sapiens, PC-3, 72 h, read-out: approximate IC50, cell viability
Summary of the method: as §2

[8] = system: 22Rv1-Pim1 cells; assay: ATP viability assay; type: cell-based, human; settings: 72 hours
[9] = system: MDR1 mRNA in 22Rv1-T cells; assay: Quantitative real-time RT-PCR of MDR1; type: cell-based, human; settings: 22Rv1-T (Supplementary Fig. 3b)
[10] = system: RWPE2-W99 cells; assay: ATP viability assay; type: cell-based; settings: Homo sapiens, Keratinocyte, 72 h, read-out: approximate IC50, cell viability
Summary of the method: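 RWPE2-W99 kept in Keratinocyte Serum Free Medium with bovine pituitary extract and human recombinant EGF. About 1,000 cells/well plated in 384-well plates in complete medium. Test compound added next day at increasing concentrations for 72 h. Viability read by ATPlite luminescence, replicate wells averaged, approximate IC50 estimated.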

[11] = system: phospho-p21^Thr145 in C4-2B cells; assay: Western blot of phospho-p21 Thr145; type: cell-based, human; settings: 5 hour treatment
Summary of the method: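 C4-2B cells, kept in RPMI 1640 with 10% FBS, treated 5 h with increasing concentrations of test compound. Western blot probed for phospho-p21 Thr145 and total p21, with β-actin as loading control.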

[12] = system: 22Rv1 cells; assay: Cell cycle analysis by flow cytometry; type: cell-based, human; settings: 24 hours, untreated 60%
[13] = system: C4-2B cells; assay: Caspase-3 fluorometric protease assay; type: cell-based, human; settings: increasing concentrations, 24 hours
Summary of the method: (§3)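 Cells held overnight in 1% serum, then exposed to increasing concentrations of test compound for 24 h. Apoptosis measured as caspase-3 activity with a fluorometric protease assay kit. Activity expressed relative to untreated samples.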

[14] = system: 22Rv1 cells; assay: Caspase-3 fluorometric protease assay; type: cell-based, human; settings: 22Rv1, increasing concentrations, 24 hours
Summary of the method: as §3

[15] = system: LNCaP cells; assay: ATP viability assay; type: cell-based; settings: Homo sapiens, 72 h, read-out: approximate IC50, cell viability
Summary of the method: as §2

[16] = system: phosphorylated Bad^Ser112 in C4-2B cells; assay: Western blot of phospho-Bad Ser112; type: cell-based, human; settings: increasing doses, 5 hours
Summary of the method: as §1

[17] = system: phosphorylated Bad^Ser112 in 22Rv1 cells; assay: Western blot of phospho-Bad Ser112; type: cell-based, human; settings: 22Rv1, increasing doses, 5 hours
Summary of the method: as §1

[18] = system: phospho-p21^Thr145 in 22Rv1 cells; assay: Western blot of phospho-p21 Thr145; type: cell-based, human
[19] = system: LAPC-4 cells; assay: ATP viability assay; type: cell-based; settings: Homo sapiens, LAPC4, 72 h, read-out: approximate IC50, cell viability
Summary of the method: as §2

[20] = system: 22Rv1-T cells; assay: Caspase-3 fluorometric protease assay; type: cell-based, human
[21] = system: 22Rv1-Pim1 cells; assay: Caspase-3 fluorometric protease assay; type: cell-based; settings: Homo sapiens, 22Rv1, read-out: fold induction of apoptosis (caspase-3) in 22Rv1-Pim1 compared to 22Rv1
[22] = system: 22Rv1 cells; assay: ATP viability assay; type: cell-based; settings: Homo sapiens; for IC50: 22Rv1, 72 h, read-out: approximate IC50, cell viability (taxanes)
Summary of the method: as §2

[23] = system: DU145 cells; assay: ATP viability assay; type: cell-based; settings: Homo sapiens, DU-145, 72 h, read-out: approximate IC50, cell viability
Summary of the method: as §2

[24] = 22Rv1, 48 h, read-out: cell viability
[25] = read-out: IC50, cell viability (taxanes)

SMILES: CN1CCC(CNc2ccc3ncc(-c4cccc(OC(F)(F)F)c4)n3n2)CC1 [SGI-1776]
concentration of maximal inhibition of phosphorylated Bad^Ser112 [1]: 5 to 7.5 µM
percentage of cells in the G1 phase ([2]; 2.5μM): 81% ± 1.24
percentage of cells in the G1 phase ([2]; 7.5μM): 95% ± 0.16
cell viability response ([3]; 2.5μM SGI-1776 alone): minimal response
IC50 ([3]; read-out: approximate IC50, cell viability): ~5 µM
fluorescent calcein accumulation, combination ([4]; paclitaxel combined with SGI-1776): did not further enhance
fluorescent calcein retention (MDR1 efflux activity) [4]: dose-dependent increase
effect on p-p21^Thr145 abundance [5]: dramatic inhibition
IC50 [6]: ~4 µM
IC50 [7]: ~3 µM
reduction in IC50 in 22Rv1-Pim1 compared to 22Rv1, cell viability [8]: ~3 fold
MDR1 mRNA expression levels [9]: did not alter
IC50 [10]: ~9 µM
concentration of maximal inhibition of phospho-p21^Thr145 [11]: 7.5 µM
percentage of cells in the G1 phase ([12]; 22Rv1, 2.5μM): 70% ± 2.00
percentage of cells in the G1 phase ([12]; 22Rv1, 7.5μM): 81% ± 1.17
caspase-3 activity levels [13]: dose-dependent increase
caspase-3 activity levels [14]: dose-dependent increase
IC50 [15]: ~5 µM
phosphorylated Bad^Ser112 protein levels [16]: dose-dependent decrease
phosphorylated Bad^Ser112 protein levels [17]: dose-dependent decrease
effect on p-p21^Thr145 abundance ([18]; 22Rv1, 1μM, 2 hours): minimal, if any, effect
concentration of maximal inhibition of phospho-p21^Thr145 ([18]; 22Rv1, 5 hour treatment): 5 µM
concentration at which significant decrease in p-p21^Thr145 was first observed ([18]; parental 22Rv1 (Fig. 3a)): 2.5 to 5 µM
IC50 [19]: > 10 µM
increase of caspase-3 activity compared to untreated cells ([20]; 2.5μM SGI-1776, 24 hours): 1.42 fold
caspase-3 activity relative to untreated (100%) ([20]; 2.5μM SGI-1776, 24 hours, ± 3): 142%
increase of caspase-3 activity compared to untreated cells ([20]; 2.5μM SGI-1776 combined with 50nM paclitaxel, 24 hours): 2.7 fold
caspase-3 activity relative to untreated (100%) ([20]; 2.5μM SGI-1776 combined with 50nM paclitaxel, 24 hours, ± 8, p<0.0001): 269%
fold induction at 2.5 µM [21]: 1.6
viability at 2.5 µM [22, 24]: 63%
IC50 [23]: ~8 µM

IC50 [3, 25]: > 0.1 µM
IC50 [22]: ~0.0025 µM
SMILES: CC(=O)O[C@@]12CO[C@@H]1C[C@H](O)[C@@]1(C)C(=O)[C@H](O)C3=C(C)[C@@H](OC(=O)[C@H](O)[C@@H](NC(=O)OC(C)(C)C)c4ccccc4)C[C@@](O)([C@@H](OC(=O)c4ccccc4)[C@H]21)C3(C)C [docetaxel]

IC50 [3, 25]: > 0.1 µM
IC50 [22]: ~0.0045 µM
SMILES: CC(=O)O[C@H]1C(=O)[C@@]2(C)[C@H]([C@H](OC(=O)c3ccccc3)[C@]3(O)C[C@H](OC(=O)[C@H](O)[C@@H](NC(=O)c4ccccc4)c4ccccc4)C(C)=C1C3(C)C)[C@]1(OC(C)=O)CO[C@@H]1C[C@@H]2O [paclitaxel]
cell viability response ([3]; 50nM paclitaxel alone): does not respond
fluorescent calcein retention (MDR1 efflux activity) [4]: no different from the untreated cells
change in caspase-3 levels ([20]; increasing doses of paclitaxel alone, 24 hours): lack of change
viability at 0.0025 µM [22, 24]: 62.6%
